From ChEMBL document CHEMBL1138351, “Small, potent, and selective diaryl phosphonate inhibitors for urokinase-type plasminogen activator with in vivo antimetastatic properties” (J Med Chem, 2007) come the findings set out here.

A short description of data set [1]: Distribution coefficient, log D in octanol and phosphate buffer saline at pH 7.4. In kind it is physicochemical. The conditions noted are these: octanol/phosphate buffered saline. Summed up: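 A 10 mM DMSO stock was added to a 1:1 octanol/PBS pH 7.4 mixture. Measured in duplicate.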
A further data set deals with Rattus norvegicus. Put plainly: Toxicity in Brown Norwegian rat bearing BN472 tumor assessed as increase in kidney weight at 1 mg/kg, ip administered once daily after 4 days of tumor transplantation for 17 to 18 days relative to control. Type of data set: organism-based. On the set-up: dose 1 mg/kg, route intraperitoneal. As to conditions: in vivo. Summed up: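 Orthotopic BN472 breast tumour model in rats. Daily i.p. dosing at 0.1 or 1 mg/kg started on day 4 and ran 17–18 days, with vehicle-only i.p. controls. Side effects were assessed from body weight and the weights of several organs, compared with controls.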

In data set [2] the target is Prothrombin (Homo sapiens, UniProt P00734). Put plainly: Inhibition of human thrombin. An outline of the steps:
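Human plasma thrombin was assayed at 37 °C in Tris pH 8.3. […] Initial rate was read at 405 nm, in duplicate. IC50 was obtained from a four-parameter logistic fit.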

A short description of data set [3]: Antimetastatic activity against Brown Norwegian rat bearing BN472 tumor assessed as decrease in number of lung foci at 0.1 mg/kg, ip administered once daily after 4 days of tumor transplantation for 17 to 18 days relative to control. As to conditions: route intraperitoneal. On the set-up: scale not given: the % may be the effect or the level left. In kind it is functional. Summed up:
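BN472 breast tumours implanted orthotopically in rats and left to grow three days. From day 4, compounds were given i.p. daily for 17–18 days at 0.1 or 1 mg/kg. Controls received vehicle i.p. only. Lung foci were counted and axillary lymph nodes weighed at the end of treatment. Groups were compared with control at an unadjusted significance level of P 0.05.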

Data set [4] can be described thus: Chemical stability assessed as half life of hydrolysis at pH 7.4. Type of data set: physicochemical. The conditions noted are these: buffer.
A short description of data set [5]: Stability in human plasma after 3 hrs. In kind it is ADME, cell-free. As to conditions: read-out: Stability. Summed up: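 Compound was added from 10 mM DMSO stock to human plasma at 200 µM final and shaken at 37 °C for up to 24 h. Aliquots were quenched in methanol and centrifuged. The supernatant was diluted with internal standard and analysed by LC/MS/MS in triplicate. Result is given as % parent compound remaining.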

Data set [6] concerns the target Urokinase-type plasminogen activator (Homo sapiens, UniProt P00749).
Data set [7] is described as follows: Antitumor activity aganist Brown Norwegian rat bearing BN472 tumor assessed as reduction of tumor size at 0.1 mg/kg, ip administered once daily after 4 days of tumor transplantation for 17 to 18 days relative to control. In kind it is functional. On the set-up: scale not given: the % may be the effect or the level left. As to conditions: route intraperitoneal. Summed up:
(§1)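 Rats bearing orthotopic BN472 breast tumours (grown three days) were dosed i.p. daily from day 4 for 17–18 days at 0.1 or 1 mg/kg. Vehicle-only i.p. controls were included. Tumour size and tumour weight were measured at the end of the treatment period and compared with controls.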

The nature of data set [8]: Antitumor activity against Brown Norwegian rat bearing BN472 tumor assessed as reduction of tumor size at 1 mg/kg, ip administered once daily after 4 days of tumor transplantation for 17 to 18 days relative to control. Type of data set: functional. Set-up: scale not given: the % may be the effect or the level left. The conditions noted are these: route intraperitoneal. An outline of the steps:
as §1

The target in data set [9] is Urokinase-type plasminogen activator (Mus musculus, UniProt P06869). Put plainly: Inhibition of mouse uPA.
Chain of Urokinase-type plasminogen activator (Mus musculus, UniProt P06869) (P06869 21-178 limits assumed): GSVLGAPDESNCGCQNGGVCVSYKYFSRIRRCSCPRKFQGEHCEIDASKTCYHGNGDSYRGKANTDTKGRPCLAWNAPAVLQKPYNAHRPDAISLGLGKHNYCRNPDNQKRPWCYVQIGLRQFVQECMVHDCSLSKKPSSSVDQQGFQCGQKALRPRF
Chain of Urokinase-type plasminogen activator (Mus musculus, UniProt P06869) (P06869 180-433 limits assumed): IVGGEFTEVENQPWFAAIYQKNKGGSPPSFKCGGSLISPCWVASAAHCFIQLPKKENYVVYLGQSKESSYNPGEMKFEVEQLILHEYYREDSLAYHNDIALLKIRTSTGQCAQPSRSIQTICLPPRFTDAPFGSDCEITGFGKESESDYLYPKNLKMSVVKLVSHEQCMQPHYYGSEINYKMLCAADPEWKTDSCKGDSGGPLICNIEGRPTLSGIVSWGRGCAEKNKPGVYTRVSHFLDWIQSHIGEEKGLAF
Data set [10] deals with Prothrombin (Mus musculus, UniProt P19221). Nature of the data set: Inhibition of mouse thrombin.
In a further data set the target is Plasminogen (Rattus norvegicus, UniProt Q01177). Put plainly: Inhibition of rat plasmin.
Chain of Plasminogen (Q01177 97-581 limits assumed): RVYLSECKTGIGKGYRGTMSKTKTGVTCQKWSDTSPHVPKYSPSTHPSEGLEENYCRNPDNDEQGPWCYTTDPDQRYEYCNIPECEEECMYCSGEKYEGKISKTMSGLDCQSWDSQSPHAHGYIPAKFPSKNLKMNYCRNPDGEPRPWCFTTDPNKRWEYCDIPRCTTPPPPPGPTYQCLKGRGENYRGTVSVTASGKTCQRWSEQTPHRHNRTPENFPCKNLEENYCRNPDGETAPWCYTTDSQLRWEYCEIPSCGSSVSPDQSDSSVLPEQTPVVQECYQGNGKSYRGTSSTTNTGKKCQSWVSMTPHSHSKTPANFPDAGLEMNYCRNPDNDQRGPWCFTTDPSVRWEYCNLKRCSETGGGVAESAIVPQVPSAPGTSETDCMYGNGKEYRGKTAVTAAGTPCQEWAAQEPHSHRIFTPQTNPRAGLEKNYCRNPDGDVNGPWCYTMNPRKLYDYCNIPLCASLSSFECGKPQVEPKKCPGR
Chain of Plasminogen (Q01177 582-812 limits assumed): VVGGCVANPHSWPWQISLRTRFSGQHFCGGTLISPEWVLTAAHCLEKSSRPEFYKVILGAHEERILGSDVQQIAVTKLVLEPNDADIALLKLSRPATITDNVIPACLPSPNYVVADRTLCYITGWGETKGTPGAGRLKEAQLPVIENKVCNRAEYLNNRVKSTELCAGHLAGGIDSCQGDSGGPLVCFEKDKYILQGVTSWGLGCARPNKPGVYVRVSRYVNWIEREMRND

Consider `COC(=O)NC(Cc1ccc(NC(=N)N)cc1)P(=O)(Oc1ccc(NC(C)=O)cc1)Oc1ccc(NC(C)=O)cc1` (configuration not stated), for which, in data set [1], the logD is -0.08. The Activity with Rattus norvegicus was 3%; in [3], 42%; in data set [7] it was 10%; in [8] it was 18%. Besides, the IC50 against Prothrombin [2] was found to be 1.13 µM; in data set [9], 0.008 µM; on Prothrombin [10], 4.5 µM; against Plasminogen, 2.2 µM. Besides, the half-life in data set [4] is 64 h. The remaining at 3 h in [5] stood at 81%. In data set [6], this compound returned a Kapp of 1e+06 M⁻¹ s⁻¹.
